Bounds are passed on as bounds.

In general, inhibition refers to the relative decrease from the control value, in per cent. In general, GI50 refers to the concentration that inhibits growth by half. High values mean lower sensitivity of the cells, low ones greater sensitivity of the cells.

Assay [1] deals with T1, Kinesin-like protein KIF11 (Homo sapiens) (UniProt P52732).
T1 sequence (whole entry): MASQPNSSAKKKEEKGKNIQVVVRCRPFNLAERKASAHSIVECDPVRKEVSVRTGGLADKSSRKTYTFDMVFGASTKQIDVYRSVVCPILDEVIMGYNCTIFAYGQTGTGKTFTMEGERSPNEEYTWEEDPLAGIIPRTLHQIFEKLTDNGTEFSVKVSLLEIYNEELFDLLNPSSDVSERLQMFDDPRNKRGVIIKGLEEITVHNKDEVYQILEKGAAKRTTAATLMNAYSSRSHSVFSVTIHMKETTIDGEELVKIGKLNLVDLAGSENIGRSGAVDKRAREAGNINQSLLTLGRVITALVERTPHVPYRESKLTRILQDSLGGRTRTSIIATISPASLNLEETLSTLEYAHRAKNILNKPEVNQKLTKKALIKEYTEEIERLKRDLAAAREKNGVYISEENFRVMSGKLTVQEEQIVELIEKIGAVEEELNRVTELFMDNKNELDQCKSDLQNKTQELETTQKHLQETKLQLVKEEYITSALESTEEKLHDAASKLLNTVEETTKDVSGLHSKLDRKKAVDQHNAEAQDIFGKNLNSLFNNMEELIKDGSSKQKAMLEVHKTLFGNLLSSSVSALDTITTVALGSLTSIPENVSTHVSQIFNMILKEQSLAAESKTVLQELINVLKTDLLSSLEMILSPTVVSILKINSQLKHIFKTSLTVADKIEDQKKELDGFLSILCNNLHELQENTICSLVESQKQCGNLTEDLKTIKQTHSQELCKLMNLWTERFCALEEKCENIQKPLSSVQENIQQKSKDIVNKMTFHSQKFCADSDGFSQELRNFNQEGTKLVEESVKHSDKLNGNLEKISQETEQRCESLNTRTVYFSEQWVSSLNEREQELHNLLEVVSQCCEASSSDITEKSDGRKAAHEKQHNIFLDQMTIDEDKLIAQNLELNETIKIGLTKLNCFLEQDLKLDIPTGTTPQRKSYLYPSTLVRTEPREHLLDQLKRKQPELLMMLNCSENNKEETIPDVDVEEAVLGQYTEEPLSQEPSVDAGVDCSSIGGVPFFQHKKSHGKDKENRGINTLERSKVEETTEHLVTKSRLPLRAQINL
The assay can be described thus: Inhibition of porcine brain microtubule-stimulated human recombinant GST-tagged Eg5 ATPase activity at 1 mM by microplate reader in presence of Mg2+ ATP relative to control. The method, boiled down: (§1)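 Motor domain at 15 µM final, in 7.5 mM PIPES-NaOH pH 7.0 with […], 10 µM Taxol, ELIPA 1 and 2 reagents and 1.25 mg/mL microtubules. AMP-PNP, a slowly hydrolysable ATP analog and general ATPase inhibitor, tested at 1 mM. Reaction started with 1 mM Mg2+ATP at 22 °C and read kinetically at 360 nm. Run in triplicate.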

Assay [2] concerns the target T2, Kinesin-like protein KIF3C (Homo sapiens) (UniProt O14782).
T2 sequence (whole entry): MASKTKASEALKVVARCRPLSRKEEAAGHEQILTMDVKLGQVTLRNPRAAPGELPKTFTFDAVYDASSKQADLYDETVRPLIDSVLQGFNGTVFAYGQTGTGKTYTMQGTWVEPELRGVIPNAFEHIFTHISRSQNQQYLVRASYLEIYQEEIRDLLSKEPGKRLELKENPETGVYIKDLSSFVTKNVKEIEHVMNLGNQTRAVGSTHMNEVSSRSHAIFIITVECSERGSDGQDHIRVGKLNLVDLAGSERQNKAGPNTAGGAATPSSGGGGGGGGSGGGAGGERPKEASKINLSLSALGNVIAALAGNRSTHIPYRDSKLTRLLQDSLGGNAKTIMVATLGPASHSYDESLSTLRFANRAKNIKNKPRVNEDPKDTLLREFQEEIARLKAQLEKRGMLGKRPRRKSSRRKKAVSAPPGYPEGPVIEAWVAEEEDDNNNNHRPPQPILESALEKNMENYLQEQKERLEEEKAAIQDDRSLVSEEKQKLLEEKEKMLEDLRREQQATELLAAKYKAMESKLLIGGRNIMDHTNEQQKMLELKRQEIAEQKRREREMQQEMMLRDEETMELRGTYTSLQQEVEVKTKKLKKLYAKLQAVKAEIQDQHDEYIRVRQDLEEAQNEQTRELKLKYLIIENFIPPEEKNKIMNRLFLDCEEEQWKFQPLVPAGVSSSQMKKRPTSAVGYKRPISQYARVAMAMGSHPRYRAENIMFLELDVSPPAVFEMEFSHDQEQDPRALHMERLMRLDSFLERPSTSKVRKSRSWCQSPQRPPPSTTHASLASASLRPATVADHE
As to the kind of experiment: Inhibition of porcine brain microtubule-stimulated human recombinant GST-tagged KIF3C ATPase activity at 1 mM by microplate reader in presence of Mg2+ ATP relative to control. The method, boiled down:
as §1

For a further assay, the system named is K562. As to the kind of experiment: Growth inhibition of human K562 cells incubated for 4 days by WST-1 assay. The assay is classed as functional. Particulars: K562, 96 h. The method, boiled down: (§2)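 Cells were kept at 37 °C under 5% CO2 and plated on day 0 at 500–5000 cells/well. On day 1 they received ten concentrations from 0.0025 to 50 µM (final), in triplicate. On day 4 WST-1 was added, followed by 30 min–4 h incubation and absorbance at 450 nm. GI50 is the concentration killing 50% of cells.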

The next assay has as its system MDA-MB-231. As to the kind of experiment: Growth inhibition of human MDA-MB-231 cells incubated for 4 days by WST-1 assay. Particulars: MDA-MB-231, 96 h. The assay is classed as functional. The method in brief: as §2
A further assay relates to MCF7. As to the kind of experiment: Growth inhibition of human MCF7 cells incubated for 4 days by WST-1 assay. The assay is classed as functional. The note with it: MCF7, 96 h. The method, boiled down:
as §2
Background: Tetrazolium dyes change colour on reduction, which living cells bring about.

Assay [3] is described as follows: Growth inhibition of human HCT116 cells incubated for 4 days by WST-1 assay. Particulars: HCT-116, 96 h. The assay is classed as functional. The method in brief:
as §2

The nature of assay [4]: Growth inhibition of human PK59 cells incubated for 4 days by WST-1 assay. The note with it: PK-59, 96 h. The assay is classed as functional. The method, boiled down:
as §2

For another assay, the system named is HepG2. As to the kind of experiment: Growth inhibition of human HepG2 cells incubated for 4 days by WST-1 assay. The assay is classed as functional. The note with it: HepG2, 96 h. The method in brief: as §2

In the case of `Nc1ncnc2c1ncn2[C@@H]1O[C@H](COP(=O)(O)OP(=O)(O)NP(=O)(O)O)[C@@H](O)[C@H]1O`, the inhibition in assay [1] and in assay [2] was over 30% each time.

On to `COc1ccc2[nH]cc(/C(C#N)=C/c3cccnc3)c2c1`, for which the GI50 in the assay on K562 is 4 µM; in the assay with MDA-MB-231, 16.8 µM; in the assay on MCF7, 15.8 µM; in assay [3] it was 32.2 µM; in assay [4], over 50 µM; in the assay on HepG2, over 50 µM.

Values taken from ChEMBL document CHEMBL3751740, “New MKLP-2 inhibitors in the paprotrain series: Design, synthesis and biological evaluations” (Bioorg Med Chem, 2016).
